Reference: ChEMBL document CHEMBL3259649, “Design and synthesis of novel 2-(4-(2-(dimethylamino)ethyl)-4H-1,2,4-triazol-3-yl)pyridines as potential antitumor agents” (Eur J Med Chem, 2014)

How the values were obtained:
HT-29 = test: Cytotoxicity against human HT-29 cells after 72 hrs by MTT assay; type: functional, cell-based; conditions: HT-29, 72 h
Procedure, shortened: (§1)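 MTT assay: about 4 × 10³ cells per well in MEM with 10% FBS, grown 24 h at 37 °C under 5% CO₂, then exposed to compound for 72 h. MTT added to a final 5 µg/mL for 4 h at 37 °C. Three runs per cell line; IC50 is the mean of at least three determinations.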

[1] = Cytotoxicity against human U87MG cells after 72 hrs by MTT assay; type: functional, cell-based, U-87MG ATCC; conditions: U-87 MG
Procedure, shortened: as §1, with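 “°C. Formazan dissolved in DMSO and absorbance read at 492 nm against 630 nm reference.” for “°C.”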

[2] = Cytotoxicity against human MKN45 cells after 72 hrs by MTT assay; type: functional, cell-based; conditions: MKN-45, 72 h; procedure, shortened: as §1
A549 = test: Cytotoxicity against human A549 cells after 72 hrs by MTT assay; type: functional, cell-based; conditions: A549, 72 h
Procedure, shortened: as §1, with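 “°C. Formazan dissolved in DMSO and absorbance read at 492 nm against 630 nm reference.” for “°C.”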

[3] = Cytotoxicity against human H460 cells after 72 hrs by MTT assay; type: functional, cell-based; conditions: NCI-H460, 72 h; procedure, shortened: as §1
WI-38 = test: Cytotoxicity against human WI38 cells after 72 hrs by MTT assay; type: cell-based; conditions: WI-38, 72 h
Procedure, shortened: as §1, with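 “°C. Formazan dissolved in DMSO and absorbance read at 492 nm against 630 nm reference.” for “°C.”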

[4] = target: RAF proto-oncogene serine/threonine-protein kinase (Homo sapiens) (UniProt P04049); test: Inhibition of Raf1 (unknown origin) at 10 uM after 1 hr by HTRF method
Chain of RAF proto-oncogene serine/threonine-protein kinase (Homo sapiens) (P04049 whole entry): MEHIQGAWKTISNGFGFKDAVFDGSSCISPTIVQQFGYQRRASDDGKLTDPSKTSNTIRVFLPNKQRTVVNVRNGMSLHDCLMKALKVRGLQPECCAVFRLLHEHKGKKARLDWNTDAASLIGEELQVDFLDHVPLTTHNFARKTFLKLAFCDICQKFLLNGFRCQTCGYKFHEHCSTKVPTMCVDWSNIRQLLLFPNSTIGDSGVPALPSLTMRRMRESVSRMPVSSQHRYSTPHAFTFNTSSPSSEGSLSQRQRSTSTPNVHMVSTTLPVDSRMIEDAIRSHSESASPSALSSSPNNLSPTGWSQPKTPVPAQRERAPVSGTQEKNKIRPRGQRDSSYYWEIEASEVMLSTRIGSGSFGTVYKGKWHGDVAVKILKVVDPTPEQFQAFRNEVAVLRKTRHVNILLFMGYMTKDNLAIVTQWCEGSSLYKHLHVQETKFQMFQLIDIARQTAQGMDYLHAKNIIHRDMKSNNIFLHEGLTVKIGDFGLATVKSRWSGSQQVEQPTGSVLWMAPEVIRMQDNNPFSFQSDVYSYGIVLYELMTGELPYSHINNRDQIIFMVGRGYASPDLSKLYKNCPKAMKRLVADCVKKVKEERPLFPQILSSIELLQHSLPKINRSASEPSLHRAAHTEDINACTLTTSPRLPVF

[5] = target: Platelet-derived growth factor receptor alpha (Homo sapiens) (UniProt P16234); test: Inhibition of PDGFRalpha (unknown origin) at 10 uM after 20 mins by HTRF method
Chain of Platelet-derived growth factor receptor alpha (Homo sapiens) (P16234 whole entry): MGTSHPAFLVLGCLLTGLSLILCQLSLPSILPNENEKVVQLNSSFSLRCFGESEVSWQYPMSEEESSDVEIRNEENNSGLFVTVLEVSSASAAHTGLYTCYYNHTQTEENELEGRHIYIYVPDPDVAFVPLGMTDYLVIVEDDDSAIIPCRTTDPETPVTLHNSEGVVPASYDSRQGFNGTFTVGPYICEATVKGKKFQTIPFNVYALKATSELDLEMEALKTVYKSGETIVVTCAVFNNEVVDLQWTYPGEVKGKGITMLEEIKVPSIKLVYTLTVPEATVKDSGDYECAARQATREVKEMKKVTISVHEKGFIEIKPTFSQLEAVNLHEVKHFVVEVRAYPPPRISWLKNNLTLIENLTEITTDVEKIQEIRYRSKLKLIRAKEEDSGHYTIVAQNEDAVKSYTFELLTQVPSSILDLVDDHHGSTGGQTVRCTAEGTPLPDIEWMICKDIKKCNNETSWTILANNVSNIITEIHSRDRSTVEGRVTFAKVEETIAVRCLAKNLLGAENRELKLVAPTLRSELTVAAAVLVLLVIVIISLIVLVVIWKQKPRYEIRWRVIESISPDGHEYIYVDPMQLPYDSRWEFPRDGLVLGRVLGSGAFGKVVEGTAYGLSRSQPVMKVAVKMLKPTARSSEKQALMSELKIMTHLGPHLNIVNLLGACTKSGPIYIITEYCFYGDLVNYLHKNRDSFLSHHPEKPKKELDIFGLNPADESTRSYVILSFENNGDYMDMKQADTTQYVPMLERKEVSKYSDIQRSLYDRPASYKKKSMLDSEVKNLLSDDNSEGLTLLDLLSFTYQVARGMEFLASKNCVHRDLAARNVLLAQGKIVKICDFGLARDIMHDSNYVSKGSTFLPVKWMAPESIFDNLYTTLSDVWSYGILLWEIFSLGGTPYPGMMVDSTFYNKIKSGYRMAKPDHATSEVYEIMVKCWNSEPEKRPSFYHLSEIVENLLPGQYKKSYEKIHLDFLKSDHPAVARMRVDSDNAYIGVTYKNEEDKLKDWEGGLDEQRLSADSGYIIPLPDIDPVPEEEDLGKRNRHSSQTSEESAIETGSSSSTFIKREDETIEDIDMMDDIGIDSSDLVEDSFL

inhibition [4]	inhibition [5]	Structure (SMILES)	IC50 (HT-29)	IC50 [1]	IC50 [2]	IC50 (A549)	IC50 [3]	IC50 (WI-38)
		CN(C)CCn1cnnc1-c1cc(Oc2ccc(NC(=O)N/N=C/c3ccc(O)c(F)c3)cc2F)ccn1	3.31 µM	> 100 µM	1.97 µM	13.4 µM	2.62 µM	
		CN(C)CCn1cnnc1-c1cc(Oc2ccc(NC(=O)N/N=C/c3c(Cl)cccc3Cl)cc2F)ccn1	0.28 µM	> 100 µM	0.16 µM	1.41 µM	0.35 µM	3.32 µM
		CN(C)CCn1cnnc1-c1cc(Oc2ccc(NC(=O)N/N=C/c3cc(C(C)(C)C)cc(C(C)(C)C)c3O)cc2F)ccn1	0.68 µM	0.52 µM	3.3 µM	0.98 µM	0.59 µM	2.35 µM
		CN(C)CCn1cnnc1-c1cc(Oc2ccc(NC(=O)N/N=C/c3ccc(O)c(Br)c3)cc2F)ccn1	0.45 µM	12.4 µM	1.86 µM	1.37 µM	0.43 µM	5.56 µM
		CN(C)CCn1cnnc1-c1cc(Oc2ccc(NC(=O)N/N=C/c3cccc(O)c3)cc2F)ccn1	0.33 µM	> 100 µM	1.37 µM	> 100 µM	0.78 µM	
		CN(C)CCn1cnnc1-c1cc(Oc2ccc(NC(=O)N/N=C/c3c[nH]c4ccccc34)cc2F)ccn1	1.3 µM	0.69 µM	0.79 µM	0.82 µM	1.63 µM	3.62 µM
		CN(C)CCn1cnnc1-c1cc(Oc2ccc(NC(=O)N/N=C/c3c(O)ccc4ccccc34)cc2F)ccn1	0.67 µM	0.62 µM	2.02 µM	0.88 µM	0.89 µM	3.25 µM
		CN(C)CCn1cnnc1-c1cc(Oc2ccc(NC(=O)N/N=C/c3ccccc3[N+](=O)[O-])cc2F)ccn1	0.95 µM	7.15 µM	1.02 µM	1.2 µM	1.27 µM	6.86 µM
		COc1ccc(/C=N/NC(=O)Nc2ccc(Oc3ccnc(-c4nncn4CCN(C)C)c3)c(F)c2)c(OC)c1OC	3.97 µM	7.65 µM	2.02 µM	6.68 µM	1.79 µM	
61.6%	12.3%	CN(C)CCn1cnnc1-c1cc(Oc2ccc(NC(=O)N/N=C/c3ccc4c(c3)OCO4)cc2F)ccn1	0.47 µM	0.72 µM	1.97 µM	1.83 µM	1.17 µM	4.27 µM
		CN(C)CCn1cnnc1-c1cc(Oc2ccc(NC(=O)N/N=C/c3ccc(O)c(O)c3)cc2F)ccn1	1.89 µM	> 100 µM	3.24 µM	> 100 µM	1.93 µM	
		COc1cc(/C=N/NC(=O)Nc2ccc(Oc3ccnc(-c4nncn4CCN(C)C)c3)c(F)c2)cc(OC)c1OC	3.62 µM	22.5 µM	2.9 µM	> 100 µM	2.77 µM	
		CN(C)CCn1cnnc1-c1cc(Oc2ccc(NC(=O)N/N=C/c3ccc(F)cc3Cl)cc2F)ccn1	0.51 µM	1.21 µM	0.87 µM	1.12 µM	0.72 µM	2.09 µM
73.7%	11.2%	CN(C)CCn1cnnc1-c1cc(Oc2ccc(NC(=O)N/N=C/c3ccc(Cl)cc3Cl)cc2F)ccn1	0.39 µM	2.33 µM	0.75 µM	0.81 µM	0.13 µM	4.76 µM
		Cn1cnnc1-c1cc(Oc2ccc(NC(=O)N/N=C/c3ccccc3)cc2F)ccn1	8.79 µM	36.3 µM	7.61 µM	7.56 µM	15.7 µM	
		CNC(=O)c1cc(Oc2ccc(NC(=O)Nc3ccc(Cl)c(C(F)(F)F)c3)cc2)ccn1 [SORAFENIB]		15.6 µM		1.92 µM		7.54 µM
